Screening data as filed in PubChem BioAssay.
A selection: hits, their analogues and other compounds. The true share with any hit is near 5.9%.
Pf Dd2 inh: blocks growth of Plasmodium falciparum Dd2 parasites | hit rate 2.3% among 94,000 | P. falciparum Dd2 growth, SYBR Green, 72 h; active compounds read low | activity change, % at 10 µM | AID 1159554; in the data active means activity change below about -80%; inconclusive means no clear call, values can overlap the other calls
GASC1 inh: inhibitors of human demethylase GASC-1 KDM4C; Q9H3R0; GST-KDM4C 2-372, H3K9me3 peptide, LANCE TR-FRET; inhibition, % at 12.5 µM; hit rate 0.15% among 96,000; AID 720574;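 active means mean replicate inhibition above about 25%, with at least 55% of replicates also reaching it, limit read from the data, passing the limit was not always enough; inconclusive means only one of those two conditions met; inactive means neither condition met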
Target sequence (Q9H3R0 2-372 limits assumed): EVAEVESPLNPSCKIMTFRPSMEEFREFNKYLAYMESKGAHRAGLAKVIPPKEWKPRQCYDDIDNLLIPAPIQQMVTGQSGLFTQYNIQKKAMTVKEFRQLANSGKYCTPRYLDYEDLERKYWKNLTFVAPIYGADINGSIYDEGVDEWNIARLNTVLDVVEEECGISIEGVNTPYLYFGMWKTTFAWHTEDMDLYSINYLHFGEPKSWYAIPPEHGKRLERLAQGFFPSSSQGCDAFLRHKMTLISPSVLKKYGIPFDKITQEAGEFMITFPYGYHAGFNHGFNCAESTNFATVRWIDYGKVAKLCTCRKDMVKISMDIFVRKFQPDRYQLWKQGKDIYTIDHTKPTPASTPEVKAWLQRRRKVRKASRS
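Test system – GST-tagged GASC-1 (JMJD2C) catalytic fragment, aa 2-372 · Medium – HEPES buffer, pH 7.5, plus ascorbate · Reagent – H3K9me3 peptide with Fe(II)/2OG · Compound – one test concentration per compound · Timing – 30 min reaction, 60 min detection, RT · Technique – TR-FRET with Eu antibody and ULight streptavidin, EDTA stop · Read-out basis – inhibition from TR-FRET ratio decrease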
IDH1 R132H inh: IDH1 R132H (human) inhibition; O75874; IDH1 R132H reductase, diaphorase/resazurin fluorescence, 60 min; inhibition, % at 10 µM; hit rate 0.18% among 70,000; in the data active means inhibition above about 34%; inconclusive means no clear call, values can overlap the other calls; inactive means below about 11%
Target sequence (O75874 whole entry R132H): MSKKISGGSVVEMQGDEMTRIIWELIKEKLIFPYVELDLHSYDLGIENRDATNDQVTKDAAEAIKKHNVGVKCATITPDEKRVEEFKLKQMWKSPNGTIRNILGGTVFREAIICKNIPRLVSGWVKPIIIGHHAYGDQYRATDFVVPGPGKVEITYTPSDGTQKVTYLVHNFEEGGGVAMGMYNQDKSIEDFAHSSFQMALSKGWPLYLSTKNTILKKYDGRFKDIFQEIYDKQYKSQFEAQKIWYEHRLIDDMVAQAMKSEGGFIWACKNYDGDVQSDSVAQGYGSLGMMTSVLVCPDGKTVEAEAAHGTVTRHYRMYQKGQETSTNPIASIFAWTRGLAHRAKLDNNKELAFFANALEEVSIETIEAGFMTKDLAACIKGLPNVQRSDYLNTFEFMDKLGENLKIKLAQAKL
T cruzi growth-1: T. cruzi proliferation inhibition | hit rate 5.9% among 77,000 | inhibition, % at 8.34 µM | T. cruzi beta-gal in NIH3T3, GalScreen luminescence, 90 h;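 active means mean inhibition above about 93%, with at least 55% of replicates each passing it, limit read from the data, passing the limit was not always enough; inconclusive means only one of those two conditions holds; inactive means neither condition holds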
T cruzi growth-2: blocks T. cruzi growth in NIH3T3 host cells | shares compounds with T cruzi growth-1 | T. cruzi beta-gal in NIH3T3, GalScreen luminescence, 90 h | inhibition, % at 8.35 µM | hit rate 72% among 5,600 | AID 651739;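 active means mean replicate inhibition above about 95% and at least 55% of replicates individually reaching it, limit read from the data; inconclusive means only one of the two criteria is met; inactive means neither criterion is met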
T cruzi growth-3: blocks T. cruzi growth in NIH3T3 host cells. shares compounds with T cruzi growth-1. T. cruzi beta-gal in NIH3T3, GalScreen luminescence, 90 h. inhibition, % at 2.09 µM. hit rate 21% among 5,600. AID 651740;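 active means mean inhibition above about 95%, with at least 55% of replicates also reaching it, limit read from the data; inconclusive means meets just one of the two conditions; inactive means meets neither condition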
NIH3T3 tox: NIH/3T3 (mouse) viability loss; NIH/3T3 viability, CellTiter-Glo ATP luminescence, 90 h; cytotoxicity (signal decrease), % at 8.35 µM; hit rate 14% among 5,600; shares compounds with T cruzi growth-1;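 active means mean signal decrease across replicates above about 35% based on untreated-well scatter, with enough replicates individually passing, limit read from the data; inconclusive means no rule stated though some were filed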
3T3 cytotox 2: kills mouse NIH/3T3 fibroblasts. NIH/3T3 viability, CellTiter-Glo ATP luminescence, 90 h. AID 651744. shares compounds with T cruzi growth-1. inhibition, % at 24.9 µM. hit rate 56% among 5,600;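 active means mean loss of cell viability signal at or above a set limit, and enough replicates individually reaching it; inconclusive means meets only the mean limit or only the replicate share; inactive means meets neither condition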
Each line names hits and unclear results; the compound was inactive in the other large screens (follow-up assays come after a bar, where shown).

C[C@H]1CN([C@@H](C)CO)C(=O)c2cccc(NS(=O)(=O)c3cn(C)cn3)c2O[C@H]1CN(C)C(=O)Nc1ccccc1	none
CN(C(=O)CCCOc1ccc2[nH]c(=O)ccc2c1)C1CCCCC1	none (no result: Pf Dd2 inh, GASC1 inh, T cruzi growth-1)
COCC(=O)N1CC[C@H]2[C@@H]1c1cc(-c3cccc(OC)c3)ccc1N(C)[C@H]2CO	T cruzi growth-1 101 (no result: IDH1 R132H inh) | T cruzi growth-2 108 | T cruzi growth-3 inactive | NIH3T3 tox inactive | 3T3 cytotox 2 inactive
CO[C@H]1CN(C)C(=O)c2cc(NS(=O)(=O)c3ccccc3)ccc2OC[C@H](C)N(Cc2nccs2)C[C@H]1C	none
C[C@@H]1CN([C@H](C)CO)S(=O)(=O)c2ccc(C3=CCCCC3)cc2O[C@H]1CN(C)Cc1ccccc1	T cruzi growth-1 118.7 | T cruzi growth-2 inactive | T cruzi growth-3 101.1 | NIH3T3 tox 78.3 | 3T3 cytotox 2 105.8
O=C(CN1CCOCC1)N1CCCCN2[C@H](C1)[C@@H](c1ccc(C#Cc3ccccc3)cc1)[C@@H]2CO	T cruzi growth-1 111.7 (no result: IDH1 R132H inh) | T cruzi growth-2 107.1 | T cruzi growth-3 inactive | NIH3T3 tox inactive | 3T3 cytotox 2 101.3
C[C@@H]1CN([C@@H](C)CO)C(=O)c2cc(C#Cc3ccccc3)cnc2O[C@@H]1CN(C)S(=O)(=O)c1ccccc1F	none (no result: GASC1 inh, IDH1 R132H inh)
CC(=O)N1CCCCN2[C@H](CO)[C@@H](c3ccc(-c4cccc(C)c4)cc3)[C@@H]2C1	none (no result: IDH1 R132H inh)
CN(C)CC(=O)N1[C@@H](C#N)[C@@H](c2ccc(C#CC3CC3)cc2)[C@@H]1CO	none (no result: IDH1 R132H inh)
CCS(=O)(=O)N1CCCCN2[C@@H](CO)[C@H](c3ccc(-c4ccccc4F)cc3)[C@@H]2C1	T cruzi growth-1 inconclusive (no result: IDH1 R132H inh) | T cruzi growth-2 104 | T cruzi growth-3 inactive | NIH3T3 tox inactive | 3T3 cytotox 2 42
C[C@H](CO)N1C[C@H](C)[C@@H](CN(C)Cc2ccccc2)Oc2ccc(NC(=O)c3ccncc3)cc2CC1=O	none
CN1C(=O)c2cc(NC(=O)Cc3cccs3)ccc2OC[C@H]2O[C@@H](CC(=O)N[C@H]3CCN(Cc4ccccc4)C3)CC[C@@H]21	none (no result: Pf Dd2 inh, IDH1 R132H inh)
C[C@@H]1CCCCO[C@@H](CN(C)Cc2ccc(Cl)c(Cl)c2)[C@H](C)CN([C@@H](C)CO)C(=O)c2cc(NC(=O)Nc3ccc(F)cc3)ccc2O1	T cruzi growth-1 103.6 | T cruzi growth-2 101.4 | T cruzi growth-3 117.3 | NIH3T3 tox inactive | 3T3 cytotox 2 inactive
CC(C)CC#Cc1ccc2c(c1)O[C@@H](CN(C)Cc1ccccc1F)[C@H](C)CN([C@@H](C)CO)S2(=O)=O	none
N#C[C@H]1[C@@H](c2ccccc2C2=CCCCC2)[C@@H](CO)N1S(=O)(=O)c1cccc(F)c1	none (no result: IDH1 R132H inh, T cruzi growth-1)
COc1ccc(NC(=O)Nc2ccc3c(c2)[C@H]2C[C@@H](CC(=O)NCCc4ccccc4)O[C@@H](CO)[C@H]2O3)cc1	T cruzi growth-1 156.6 | T cruzi growth-2 111.8 | T cruzi growth-3 97.7 | NIH3T3 tox inactive | 3T3 cytotox 2 inactive
C/C=C/c1ccc([C@@H]2[C@@H](CO)N[C@@H]2CN(CC)C(=O)c2ccccn2)cc1	T cruzi growth-1 100 (no result: IDH1 R132H inh) | T cruzi growth-2 inactive | T cruzi growth-3 inactive | NIH3T3 tox inactive | 3T3 cytotox 2 inactive
C[C@@H]1CN([C@H](C)CO)S(=O)(=O)c2ccc(-c3cccc(F)c3)cc2O[C@H]1CN(C)C(=O)Nc1cc(F)ccc1F	T cruzi growth-1 115 | T cruzi growth-2 96 | T cruzi growth-3 inactive | NIH3T3 tox 64 | 3T3 cytotox 2 81
O=C(C1CCCC1)N1CC[C@H]2[C@H](CO)Nc3ccc(C#Cc4ccc(F)cc4)cc3[C@H]21	none (no result: GASC1 inh, IDH1 R132H inh, T cruzi growth-1)
C[C@@H]1CCCCO[C@@H](CN(C)S(=O)(=O)c2ccc(F)cc2)[C@@H](C)CN([C@H](C)CO)C(=O)c2cc(NC(=O)Nc3ccc(F)cc3)ccc2O1	none
C[C@H]1CCCCO[C@H](CN(C)S(=O)(=O)c2ccc(F)cc2)[C@@H](C)CN([C@@H](C)CO)C(=O)c2cc(NC(=O)Nc3ccc(F)cc3)ccc2O1	T cruzi growth-1 107 (no result: IDH1 R132H inh) | T cruzi growth-2 105 | T cruzi growth-3 108 | NIH3T3 tox inactive | 3T3 cytotox 2 inactive
COc1ccc(-c2ccc([C@H]3[C@@H](C#N)N(C(=O)C4CC4)[C@H]3CO)cc2)cc1	T cruzi growth-1 105 (no result: IDH1 R132H inh) | T cruzi growth-2 inactive | T cruzi growth-3 inactive | NIH3T3 tox inactive | 3T3 cytotox 2 inactive
C[C@@H]1CN([C@H](C)CO)C(=O)Cc2cc(NC(=O)Nc3cccc4ccccc34)ccc2O[C@H]1CN(C)Cc1ccc(Oc2ccccc2)cc1	T cruzi growth-1 96 | T cruzi growth-2 107 | T cruzi growth-3 inactive | NIH3T3 tox inactive | 3T3 cytotox 2 inactive
CCCc1cn(CC[C@@H]2CC[C@H](NS(=O)(=O)c3ccc(-c4ccccc4)cc3)[C@@H](CO)O2)nn1	none
C[C@@H]1CN([C@H](C)CO)C(=O)c2cc(NC(=O)Nc3ccc(F)cc3)ccc2O[C@@H](C)CCCCO[C@@H]1CN(C)C(=O)NC1CCCCC1	none
C[C@@H]1CCCCO[C@@H](CN(C)S(=O)(=O)c2ccc(F)cc2)[C@H](C)CN([C@H](C)CO)C(=O)c2cc(NS(=O)(=O)c3ccc(Cl)cc3)ccc2O1	none (no result: IDH1 R132H inh)
COCC#Cc1ccc([C@H]2[C@@H](CO)N3CCCCN(Cc4cccnc4)C[C@@H]23)cc1	T cruzi growth-1 101 (no result: IDH1 R132H inh) | T cruzi growth-2 inactive | T cruzi growth-3 inactive | NIH3T3 tox inactive | 3T3 cytotox 2 inactive
Cc1ccc(-c2ccc3c(c2)O[C@@H](CN(C)C(=O)Nc2ccc(F)cc2)[C@@H](C)CN([C@@H](C)CO)S3(=O)=O)cc1	T cruzi growth-1 120.7 | T cruzi growth-2 97.1 | T cruzi growth-3 inactive | NIH3T3 tox 53.1 | 3T3 cytotox 2 80.9
CCC(=O)N1CC[C@@H]2[C@H]1c1cc(-c3ccccc3)ccc1N(C)[C@H]2CO	none (no result: IDH1 R132H inh)
COc1ccc(-c2ccccc2[C@@H]2[C@@H](CO)N(C(=O)C3CC3)[C@H]2C#N)cc1	none (no result: IDH1 R132H inh, T cruzi growth-1)
